These results are taken from ChEMBL document CHEMBL1126555, “6-Substituted benzimidazoles as new nonpeptide angiotensin II receptor antagonists: synthesis, biological activity, and structure-activity relationships” (J Med Chem, 1993).

One assay has as its system Rattus norvegicus. The experiment in a line: Fall in mean arterial blood pressure (MABP) at 1 mg/kg po bid for 4 days after first treatment in conscious chronically-instrumented renovascular hypertensive rats. It is filed as functional.
Conditions: not given
The essentials:
(§1)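 Male Chbb:THOM rats (140–150 g) made renovascular hypertensive by a silver clip (internal diameter 0.20 mm) on the left renal artery under pentobarbitone-sodium (50 mg/kg ip). Chronic-use pressure transmitter implanted. Conscious animals dosed orally twice daily for 4 days. Mean arterial pressure and heart rate recorded continuously at 1-h intervals over 96 h, given as mean ± SE.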
`CCCc1nc2c(C)cc(-c3nc4ccccc4n3C)cc2n1Cc1ccc(-c2ccccc2C(=O)O)cc1` came in with an MABP of 42 mmHg.

A further assay addresses T1, Type-1 angiotensin II receptor B (Rattus norvegicus, UniProt P29089).
T1 sequence (P29089 whole entry): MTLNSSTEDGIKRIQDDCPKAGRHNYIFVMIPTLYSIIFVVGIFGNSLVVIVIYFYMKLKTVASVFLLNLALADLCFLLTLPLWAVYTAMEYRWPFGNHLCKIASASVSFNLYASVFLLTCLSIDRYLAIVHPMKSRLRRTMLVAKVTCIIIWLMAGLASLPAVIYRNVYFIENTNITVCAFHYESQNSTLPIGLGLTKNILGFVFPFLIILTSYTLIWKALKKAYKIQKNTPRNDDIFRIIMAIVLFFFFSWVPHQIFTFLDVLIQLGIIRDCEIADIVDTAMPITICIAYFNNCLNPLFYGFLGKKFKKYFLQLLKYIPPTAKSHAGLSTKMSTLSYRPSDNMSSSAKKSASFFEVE
The experiment in a line: Inhibition of specific binding of [125I]angiotensin-II to angiotensin 1 receptor in rat lung membrane preparation. The assay is classed as cell membranes.
Conditions: not given
The essentials:
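Membranes from lungs of male Wistar rats (Chbb:THOM, 200–220 g), homogenized in Tris buffer pH 7.20 and spun at 1000g, then twice at 48 000g. DMSO ≤1%. Nonspecific binding defined with 1 μM AII. Filtration, gamma counting. IC50 from nonlinear fit; Ki by Cheng–Prusoff.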
A word on the IC50: it is the concentration needed to halve the response being measured. Lower therefore signals greater potency. With `CCCCc1nc2ccc(NC(=O)N(C)C)cc2n1Cc1ccc(-c2ccccc2C(=O)O)cc1`, the IC50 stood at 24 nM.

In turn, `CCCCc1nc2ccc(N3CCCCS3(=O)=O)cc2n1Cc1ccc(-c2ccccc2C(=O)O)cc1` returned an IC50 of 34 nM.

`CCCCc1nc2ccccc2n1Cc1ccc(-c2ccccc2C(=O)O)cc1`: the 50% inhibitory concentration (IC50) was 400 nM.

With `CCCCC(=O)Nc1ccc2nc(CCCC)n(Cc3ccc(-c4ccccc4C(=O)O)cc3)c2c1`, the IC50 was determined as 86 nM.

`CCCCc1nc2c(NC(C)=O)cccc2n1Cc1ccc(-c2ccccc2C(=O)O)cc1` registered an IC50 of 5700 nM.

As for `CCCCc1nc2c(NC(=O)NC3CCCCC3)cccc2n1Cc1ccc(-c2ccccc2C(=O)O)cc1`, the IC50 is 29300 nM.

`CCCc1nc2c(C)cc(-c3nc4ccccc4n3C)cc2n1Cc1ccc(-c2ccccc2-c2nnn[nH]2)cc1`: the half-inhibitory concentration (IC50) was found to be 13 nM.

Compound `CCCCc1nc2cccc(C)c2n1Cc1ccc(-c2ccccc2C(=O)O)cc1` returned an IC50 of 480 nM.

As for `CCCCc1nc2ccc(N3CCCCC3=O)cc2n1Cc1ccc(-c2ccccc2-c2nnn[nH]2)cc1`, the IC50 was determined as 4 nM.

On to `CCCCc1nc2ccc(N(C)C(=O)NC3CCCCC3)cc2n1Cc1ccc(-c2ccccc2C(=O)O)cc1`, for which the 50% inhibitory concentration (IC50) came out at 26 nM.

Compound `CCCCc1nc2cccc(NC(C)=O)c2n1Cc1ccc(-c2ccccc2C(=O)O)cc1` gave a 50% inhibitory concentration (IC50) of 1800 nM.

`CCCCc1nc2ccc(NC(C)=O)cc2n1Cc1ccc(-c2ccccc2C(=O)O)cc1` came in with an IC50 of 180 nM.

In the case of `CCCc1nc2c(C)cc(-c3nc4ccccc4n3C)cc2n1Cc1ccc(-c2ccccc2C(=O)O)cc1`, the IC50 came to 3 nM.

Regarding `CCCCCNc1ccc2nc(CCCC)n(Cc3ccc(-c4ccccc4C(=O)O)cc3)c2c1`, the IC50 turned out to be 390 nM.

As for `CCCCc1nc2c(C)cccc2n1Cc1ccc(-c2ccccc2C(=O)O)cc1`, the IC50 was determined as 1200 nM.

`CCCc1nc2c(C)cc(CN(C)C)cc2n1Cc1ccc(-c2ccccc2C(=O)O)cc1` yielded an IC50 of 158 nM.

In the case of `CCCCc1nc2ccc(N)cc2n1Cc1ccc(-c2ccccc2C(=O)O)cc1`, the concentration for half-maximal inhibition (IC50) turned out to be 540 nM.

The compound `CCCc1nc2ccc(-c3nc4ccccc4o3)cc2n1Cc1ccc(-c2ccccc2-c2nn[nH]n2)cc1` gave a half-maximal inhibitory concentration (IC50) of 240 nM.

Compound `CCCCc1nc2ccc(NC(=O)N(C)C)cc2n1Cc1ccc(-c2ccccc2-c2nn[nH]n2)cc1` gave a concentration for half-maximal inhibition (IC50) of 8 nM.

In the case of `CCCCc1nc2ccc(N(C)C(=O)NC3CCCCC3)cc2n1Cc1ccc(-c2ccccc2-c2nn[nH]n2)cc1`, the IC50 was 10 nM.

In turn, `CCCc1nc2c(C)cc(-c3ccccn3)cc2n1Cc1ccc(-c2ccccc2-c2nnn[nH]2)cc1` came in with a half-maximal inhibitory concentration (IC50) of 5 nM.

Turning to `CCCCc1nc2ccc(N3CCCCS3(=O)=O)cc2n1Cc1ccc(-c2ccccc2-c2nnn[nH]2)cc1`, the IC50 amounted to 3 nM.

As for `CCCCc1nc2ccc(N3CCCCC3=O)cc2n1Cc1ccc(-c2ccccc2C(=O)O)cc1`, the 50% inhibitory concentration (IC50) came out at 81 nM.

In turn, `CCCc1nc2ccc(-c3nc4ccccc4n3C)cc2n1Cc1ccc(-c2ccccc2-c2nn[nH]n2)cc1` had an IC50 of 5 nM.

Compound `CCCCc1nc2cc(NC(C)=O)ccc2n1Cc1ccc(-c2ccccc2C(=O)O)cc1` displayed a half-inhibitory concentration (IC50) of 460 nM.

In turn, `CCCCc1nc(Cl)c(CO)n1Cc1ccc(-c2ccccc2C(=O)O)cc1` gave an IC50 of 350 nM.

`CCCc1nc2ccc(-c3nc4ccccc4n3C)cc2n1Cc1ccc(-c2ccccc2C(=O)O)cc1` came in with an IC50 of 3 nM.

Compound `CCCCc1nc2ccc(N3CCCCC3)cc2n1Cc1ccc(-c2ccccc2C(=O)O)cc1` had an IC50 of 160 nM.

`CCCCc1nc2cccc(NC(=O)NC3CCCCC3)c2n1Cc1ccc(-c2ccccc2C(=O)O)cc1` had a 50% inhibitory concentration (IC50) of 160 nM.

Regarding `CCCCc1nc2c(N)cccc2n1Cc1ccc(-c2ccccc2C(=O)O)cc1`, the IC50 was 1700 nM.

As to `CCCCc1nc2cc(NC(=O)NC3CCCCC3)ccc2n1Cc1ccc(-c2ccccc2C(=O)O)cc1`, the concentration for half-maximal inhibition (IC50) amounted to 800 nM.

On to `CCCCc1nc2ccc(NC(=O)NC3CCCCC3)cc2n1Cc1ccc(-c2ccccc2C(=O)O)cc1`, for which the IC50 turned out to be 26 nM.

Regarding `CCCCc1nc2ccc(NC(=O)NC3CCCCC3)cc2n1Cc1ccc(-c2ccccc2-c2nn[nH]n2)cc1`, the IC50 was 21 nM.

`CCCCc1nc2ccc(C)cc2n1Cc1ccc(-c2ccccc2C(=O)O)cc1` had a concentration for half-maximal inhibition (IC50) of 850 nM.

The compound `CCCCc1nc2ccc(N(C)S(=O)(=O)CCC)cc2n1Cc1ccc(-c2ccccc2C(=O)O)cc1` had an IC50 of 33 nM.

On to `CCCCc1nc2cc(C)ccc2n1Cc1ccc(-c2ccccc2C(=O)O)cc1`, for which the half-maximal inhibitory concentration (IC50) was found to be 1200 nM.

With `CCCc1nc2ccc(-c3ccccn3)cc2n1Cc1ccc(-c2ccccc2-c2nnn[nH]2)cc1`, the IC50 was found to be 11 nM.

In the case of `CCCc1nc2c(C)cc(-c3cn4ccccc4n3)cc2n1Cc1ccc(-c2ccccc2-c2nnn[nH]2)cc1`, the IC50 is 3 nM.

`CCCCc1nc2cc(N)ccc2n1Cc1ccc(-c2ccccc2C(=O)O)cc1` showed a concentration for half-maximal inhibition (IC50) of 820 nM.

The test system of the next assay is Rattus norvegicus. The experiment in a line: Tested for percent inhibition of AII pressor response 2 hr after i.v. administration of 0.3 mg/Kg in rats. It is filed as functional. The settings on record: iv.
In general, inhibition in vivo refers to the drop in the measured response relative to a control, in per cent. Regarding `CCCCc1nc2ccc(N3CCCCC3=O)cc2n1Cc1ccc(-c2ccccc2-c2nnn[nH]2)cc1`, the inhibition in vivo at 0.3 mg/kg stood at 60%.

Turning to `CCCCc1nc2ccc(N3CCCCS3(=O)=O)cc2n1Cc1ccc(-c2ccccc2-c2nnn[nH]2)cc1`, the inhibition in vivo at 0.3 mg/kg is 60%.

In a further assay the test system is Rattus norvegicus. The experiment in a line: Maximum fall in mean arterial blood pressure (MABP) at 1 mg/kg po bid after 4 days of treatment in conscious chronically-instrumented renovascular hypertensive rats.
Conditions: not given
The assay is classed as functional. The essentials:
as §1
In the case of `CCCc1nc2c(C)cc(-c3nc4ccccc4n3C)cc2n1Cc1ccc(-c2ccccc2C(=O)O)cc1`, the MABP came to 68 mmHg.
